Laboratory results as given in ChEMBL document CHEMBL3045155, “Design, synthesis, and insecticidal activities of novel monohalovinylated pyrethroids” (2011).
≈ marks a conversion by molar mass, not a printed value.

Tests used:
Assay type in all cases: functional
Culex pipiens pallens [1] = assay: Potency index, ratio of LC50 for cypermethrin to LC50 for test compound against Culex pipiens pallens (mosquito) fourth-instar larvae assessed as insect mortality measured 24 hr post compound exposure by dipping method
Culex pipiens pallens [2] = assay: Insecticidal activity against Culex pipiens pallens (mosquito) fourth-instar larvae assessed as insect mortality measured 24 hr post compound exposure by dipping method; conditions: for LC50: Culex pipiens, 24 h
Mythimna separata = assay: Insecticidal activity against Mythimna separata (Oriental armyworm) grown on compound pre-treated corn leaves assessed as insect mortality measured 48 hr post compound exposure
Summary of the method: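 Leaves on filter paper in Petri dishes dipped 5 s in test solutions (acetone, diluted with water) and air-dried, then infested with 10 third-instar larvae; concentrations 500.0 down to 0.25 mg L-1; triplicate per concentration; 26 ± 1 °C, 70 ± 10% RH; percentage mortality at 48 h.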

| Compound | RatioLC50 (Culex pipiens pallens [1]) | LC95 (Culex pipiens pallens [2]) | LC50 (Culex pipiens pallens [2]) | LC50 (Mythimna separata) |
| --- | --- | --- | --- | --- |
| CC1(C)[C@H](/C=C/Cl)[C@H]1CC(=O)OCc1c(F)c(F)cc(F)c1F (relative stereo) | 4.3 | 0.358 µg/mL (≈ 1.02 µM) | 0.249 µg/mL (≈ 0.71 µM) | – |
| CC1(C)C(C=C(Cl)Cl)C1C(=O)OC(C#N)c1cccc(Oc2ccccc2)c1 (stereo not drawn) [ALPHA-CYPERMETHRIN] | 100 | 0.0286 µg/mL (≈ 0.0687 µM) | 0.0106 µg/mL (≈ 0.0255 µM) | – |
| C=CCC1=C(C)C(COC(=O)C[C@H]2[C@@H](/C=C/Br)C2(C)C)CC1=O (relative stereo) | 2.4 | 0.7054 µg/mL (≈ 1.85 µM) | 0.44 µg/mL (≈ 1.15 µM) | – |
| CC1(C)[C@H](C(=O)O[C@H](C#N)c2cccc(Oc3ccccc3)c2)[C@@H]1C=C(Br)Br [DELTAMETHRIN] | 883 | 0.0033 µg/mL (≈ 0.00653 µM) | 0.0012 µg/mL (≈ 0.00238 µM) | 0.149 µg/mL (≈ 0.294 µM) |
